Compound activity: PubChem BioAssay, several laboratories
M18AAP inhibitor: PfM18AAP enzyme inhibition; recombinant PfM18AAP, H-Glu-NHMec fluorogenic cleavage; 1.2% of 290,000 active; inhibition, % at 7.35 µM; AID 1822;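 active = inhibition above the campaign mean inhibition over all tested compounds plus 3 SD, cut at about 28% in these data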;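 note: 0% = plate median of test compound wells and 100% = 2 mM ZnCl2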
HDAC3 inhib: blocks human histone deacetylase 3; recombinant HDAC3, fluorogenic peptide/trypsin coupled, fluorescence; inhibition, % at 8.3 µM; 0.15% of 320,000 active; AID 2718; in the data active = inhibition above about 26%, passing the limit was not always enough; inconclusive = no clear call, values can overlap the other calls
Target sequence (O15379 whole entry, looked up): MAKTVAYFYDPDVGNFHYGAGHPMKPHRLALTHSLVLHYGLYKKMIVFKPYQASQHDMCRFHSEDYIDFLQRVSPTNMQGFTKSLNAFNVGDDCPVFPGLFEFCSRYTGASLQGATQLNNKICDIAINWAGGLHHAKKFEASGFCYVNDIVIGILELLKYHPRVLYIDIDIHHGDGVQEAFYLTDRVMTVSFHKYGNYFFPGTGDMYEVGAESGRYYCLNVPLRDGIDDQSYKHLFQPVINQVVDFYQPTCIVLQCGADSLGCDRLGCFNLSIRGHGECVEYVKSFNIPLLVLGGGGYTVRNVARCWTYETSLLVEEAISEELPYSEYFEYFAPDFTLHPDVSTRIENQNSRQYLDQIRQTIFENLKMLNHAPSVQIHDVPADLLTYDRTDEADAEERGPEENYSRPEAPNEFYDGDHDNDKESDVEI
FAS-TE inh: FAS thioesterase (human) inhibition. recombinant FAS-TE, OMFH fluorogenic substrate, fluorescence endpoint. inhibition, % at 15 µM. 0.67% of 360,000 active. AID 602261;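 active = compounds whose normalised, plate-corrected inhibition of enzyme fluorescence in the single-dose primary screen is 50% or more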;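 note: 0% = DMSO with enzyme and 100% = substrate without enzyme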
ALR inh: human ALR oxidase inhibition via reduced H2O2; P55789; purified ALR, DTT oxidation, H2O2 HRP-luminol luminescence; inhibition, % (no concentration beside the values); 3.8% of 290,000 active; AID 485317;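 active = mean replicate inhibition above about 79%, with every replicate also reaching it, limit read from the data; inconclusive = only one of the two criteria met; inactive = mean below limit and not every replicate reaching it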
Target sequence (P55789 whole entry, looked up): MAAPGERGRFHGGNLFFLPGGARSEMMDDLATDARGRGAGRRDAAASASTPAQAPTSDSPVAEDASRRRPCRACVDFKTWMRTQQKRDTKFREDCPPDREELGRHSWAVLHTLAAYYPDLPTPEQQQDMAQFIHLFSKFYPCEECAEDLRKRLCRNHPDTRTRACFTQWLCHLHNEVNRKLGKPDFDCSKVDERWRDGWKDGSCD
UCH37 DUB inh: blocks the human deubiquitinase UCH37; inhibition, % (test concentration not listed); purified proteasome/UCH37, Ub-AMC cleavage fluorescence; 0.33% of 330,000 active; Q9Y5K5;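 active = mean inhibition over replicate wells above about 20%, limit read from the data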;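 note: 0% = compound-free wells with enzyme and 100% = wells lacking proteasome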
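Material: Human UCH37 enzyme supplied as purified proteasome complex | Schedule: 30 min preincubation with enzyme, 25 min cleavage at room temperature | Detection: AMC fluorescence 355/460 nm | Measure: % inhibition of Ub-AMC cleavage fluorescence | Controls: Wells without proteasome as full block, compound-free enzyme plus substrate as uninhibited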
Rtt109 Vps75: C. albicans Rtt109 histone acetyltransferase inhibition; purified Rtt109/Vps75, ThioGlo CoA-SH fluorescence, 4 h; inhibition, % at 34.9 µM; 0.16% of 330,000 active;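 active = inhibition of at least 50% in every replicate; inconclusive = best replicate reaches 50% inhibition but some replicates fall short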
Active calls of the source: *. A selection: hits, their analogues and other compounds. The true share with any hit is near 4.6%.

Results for CCOC(=O)CSC1=C(C#N)C(=O)NC2(CCCCC2)S1 ?
M18AAP inhibitor: 5; HDAC3 inhib: 12; FAS-TE inh: 7; ALR inh: 98*; UCH37 DUB inh: 15; Rtt109 Vps75: 3

Results for COC(=O)C(=O)/C=C(/O)c1ccc(C)cc1 ?
UCH37 DUB inh: 14

What do the screens show for `O=C1c2ccccc2NC(c2ccc(O)cc2)N1N=Cc1ccc(O)cc1` (stereo unspecified)?
UCH37 DUB inh: -4

Results for Cc1ccc(NCCC(=O)c2cccs2)cc1Cl ?
M18AAP inhibitor: -8; HDAC3 inhib: 0; FAS-TE inh: 8; ALR inh: 14; UCH37 DUB inh: 3; Rtt109 Vps75: 0

What do the screens show for `COc1ccc(OC)c(C=NNC(=O)c2c(C)nc3cc(C)ccn23)c1`?
UCH37 DUB inh: -380

What do the screens show for `COc1ccc([C@@H]2CC(=O)c3c(O)cc(O[C@@H]4OC(CO[C@@H]5OC(C)[C@H](O)[C@H](O)C5O)[C@@H](O)[C@@H](O)C4O)cc3O2)cc1O` (stereo partly specified)?
HDAC3 inhib: 2; FAS-TE inh: -6; ALR inh: 6; UCH37 DUB inh: 3; Rtt109 Vps75: 4

Results for CCc1ccc(S(=O)(=O)N2CC(=O)Nc3ccccc32)cc1 ?
M18AAP inhibitor: 8; HDAC3 inhib: -5; FAS-TE inh: -4; ALR inh: 2; UCH37 DUB inh: 2; Rtt109 Vps75: 14

How did COC(=O)c1ccccc1OCC(=O)N1CCN(c2ccc(OC)cc2)CC1 do in these assays?
M18AAP inhibitor: -1; HDAC3 inhib: 0; FAS-TE inh: -6; ALR inh: 88*; UCH37 DUB inh: -1; Rtt109 Vps75: -1

What do the screens show for `COc1ccc(-n2cnc3scc(-c4ccc(OC)c(OC)c4)c3c2=O)cc1`?
M18AAP inhibitor: 1; HDAC3 inhib: 9; FAS-TE inh: -4; ALR inh: -4; UCH37 DUB inh: 1; Rtt109 Vps75: 62*

Results for CC(C)CN1C(=O)c2ccc(C(=O)Nc3ccccc3C(=O)O)cc2C1=O ?
M18AAP inhibitor: -7; HDAC3 inhib: 4; FAS-TE inh: -4; ALR inh: 81*; UCH37 DUB inh: 6; Rtt109 Vps75: -5

What do the screens show for `O=C(Cn1cc(C(=S)N2CCOCC2)c2ccccc21)N1CCOCC1`?
M18AAP inhibitor: 0; HDAC3 inhib: 1; FAS-TE inh: -7; ALR inh: -6; UCH37 DUB inh: 4; Rtt109 Vps75: 2

What do the screens show for `Cn1c(C=Nn2cnnc2)nc2ccccc21`?
UCH37 DUB inh: -210

What do the screens show for `CCOc1ccc(C=NNC(=S)Nc2c(C)cccc2C)cc1`?
UCH37 DUB inh: 4

Results for O=C(Nc1cccc(C(F)(F)F)c1)c1cc[n+]([O-])cc1 ?
M18AAP inhibitor: -9; HDAC3 inhib: 0; FAS-TE inh: -4; UCH37 DUB inh: 2; Rtt109 Vps75: -11

What do the screens show for `CCOc1ccc(/C=N/NC(=O)Cc2csc(Nc3cccc(C(F)(F)F)c3)n2)c(OCC)c1`?
M18AAP inhibitor: 1; HDAC3 inhib: 36*; FAS-TE inh: 14; ALR inh: -17; Rtt109 Vps75: -2

How did CN(C)/C=N/c1sc2c(c1C#N)CCCC2 do in these assays?
M18AAP inhibitor: 7; HDAC3 inhib: 1; FAS-TE inh: -4; ALR inh: 100*; Rtt109 Vps75: 1

What do the screens show for `O=C(Nc1ccc(F)cc1F)N1CCCC(c2nc(-c3ccc(F)cc3)no2)C1` (stereo unspecified)?
M18AAP inhibitor: -8; HDAC3 inhib: 6; FAS-TE inh: 8; ALR inh: 1; UCH37 DUB inh: 2; Rtt109 Vps75: 64*

Results for CCOC(=O)c1ccc2c(c1)[nH]c(=S)n2CC ?
M18AAP inhibitor: 0; HDAC3 inhib: 7; FAS-TE inh: 9; ALR inh: 83*; UCH37 DUB inh: 2; Rtt109 Vps75: -2

What do the screens show for `COc1cc(OC)c(C2SCCS2)c(OC)c1`?
M18AAP inhibitor: 0; HDAC3 inhib: -12; FAS-TE inh: -1; ALR inh: 99*; UCH37 DUB inh: 3; Rtt109 Vps75: -9

How did NC(=NOC(=O)c1ccc(Cl)cc1[N+](=O)[O-])c1cccnc1 do in these assays?
UCH37 DUB inh: 4

How did Oc1c(Br)cccc1C=Nc1ncn[nH]1 do in these assays?
UCH37 DUB inh: 2

What do the screens show for `Cc1[nH]c2ccccc2c1CCC(N)=O`?
M18AAP inhibitor: 3; HDAC3 inhib: 0; FAS-TE inh: -8; ALR inh: 99*; UCH37 DUB inh: 4; Rtt109 Vps75: 6

Results for COc1ccccc1OCc1ccc(C(=O)NN)o1 ?
M18AAP inhibitor: 6; HDAC3 inhib: 6; FAS-TE inh: -2; ALR inh: 90*; UCH37 DUB inh: 2; Rtt109 Vps75: 20

What do the screens show for `Cc1cccc2nc(-c3ccco3)c(Nc3ccccc3)n12`?
M18AAP inhibitor: 0; HDAC3 inhib: -68; FAS-TE inh: 2; UCH37 DUB inh: -158; Rtt109 Vps75: -1

How did CN(CCCNC(=O)C1CCC(=O)N1Cc1ccccc1Cl)c1ccccc1 (stereo unspecified) do in these assays?
M18AAP inhibitor: 0; HDAC3 inhib: 0; FAS-TE inh: -5; ALR inh: 98*; UCH37 DUB inh: 1; Rtt109 Vps75: 7

Results for O=C(NN=C/C=C\c1cccc([N+](=O)[O-])c1)c1cccnc1 ?
UCH37 DUB inh: 10

Results for O=C1C(Cc2ccccc2)Nc2ncnc(N3CCc4ccccc4C3)c2N1Cc1ccc(Cl)cc1 (stereo unspecified) ?
HDAC3 inhib: 6; FAS-TE inh: 55*; ALR inh: -3; Rtt109 Vps75: 8

What do the screens show for `CCOC(=O)c1cc(-c2csc(NN=Cc3ccccc3Cl)n2)on1`?
UCH37 DUB inh: -76

What do the screens show for `CC(C)OC(=O)N(C)c1ccc(C(O)(C(F)(F)F)C(F)(F)F)cc1`?
M18AAP inhibitor: 7; HDAC3 inhib: 17; FAS-TE inh: 2; ALR inh: 0; UCH37 DUB inh: 3; Rtt109 Vps75: 55*

Results for Oc1ccc[n+](CCCCC[n+]2cccc(O)c2)c1 ?
M18AAP inhibitor: 3; HDAC3 inhib: -7; FAS-TE inh: -5; ALR inh: 1; UCH37 DUB inh: 2; Rtt109 Vps75: -5

Results for COc1cccc(NC(=O)CSc2nccn2-c2cccc(OC)c2)c1 ?
M18AAP inhibitor: 0; HDAC3 inhib: -2; FAS-TE inh: -2; ALR inh: 98*; UCH37 DUB inh: 3; Rtt109 Vps75: -8

Results for CN(C)c1cccc(C(=O)NNC(=S)NC2CC3CCC2C3)c1 (stereo unspecified) ?
M18AAP inhibitor: -2; HDAC3 inhib: -3; FAS-TE inh: 1; ALR inh: 85*; UCH37 DUB inh: -1; Rtt109 Vps75: 1

What do the screens show for `Cc1cc(C)nc(SCC(=O)c2ccc(F)cc2)n1`?
M18AAP inhibitor: 3; HDAC3 inhib: -1; FAS-TE inh: 0; ALR inh: 20; UCH37 DUB inh: 6; Rtt109 Vps75: 2
